Results taken from ChEMBL document CHEMBL1122572, “Improved synthesis and antitumor evaluation of 5,8-dideazaisofolic acid and closely related analogues” (J Med Chem, 1984).

Assays:
[1] = In vitro inhibition of growth of the human gastrointestinal adenocarcinoma cells HaTu80; type: functional
Method in brief: (§1)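 Monodispersed growing cells (0.7-1 × 10^5 in 1 mL medium) were added to wells already holding 0–50 μL of drug solution. Drug was dissolved fresh in 0.1 M NaOH and diluted with pH 7.0 phosphate buffer. Cells were incubated 72–96 h at 37 °C in humidified 8% CO₂, trypsinized and counted on a Coulter counter. IC50 was the concentration giving 50% growth inhibition versus untreated controls.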

[2] = test system: WiDr; test: In vitro inhibition of growth of the human gastrointestinal adenocarcinoma cells WIDR; type: functional, cell-based; method in brief: as §1
[3] = test system: HT-29; test: In vitro inhibition of growth of the human gastrointestinal adenocarcinoma cells HT-29; type: functional, cell-based; method in brief: as §1
[4] = test system: SW480; test: In vitro inhibition of growth of the human gastrointestinal adenocarcinoma cells SW480; type: functional, cell-based; method in brief: as §1

Structure (SMILES): CN(Cc1ccc(C(=O)NC(CCC(=O)O)C(=O)O)cc1)c1ccc2nc(N)nc(O)c2c1 (centres undefined)
- IC50 ([1]; Homo sapiens): 4.8 µM
- IC50 [2]: 6.3 µM
- IC50 [3]: 3.2 µM
- IC50 [4]: 5 µM

Structure (SMILES): Nc1nc(=O)c2cc(NCc3ccc(C(=O)NC(CCC(=O)O)C(=O)O)cc3)ccc2[nH]1 (stereo in doubt; form 1)
- IC50 [1]: 4.5 µM

Structure (SMILES): Cc1c(N(C)Cc2ccc(C(=O)NC(CCC(=O)O)C(=O)O)cc2)ccc2nc(N)nc(O)c12 (centres undefined)
- IC50 ([1]; Homo sapiens): 3.6 µM
- IC50 [2]: 4.8 µM
- IC50 [3]: 2.7 µM
- IC50 [4]: 4.8 µM

Structure (SMILES): Nc1nc(O)c2cc(N(C=O)Cc3ccc(C(=O)NC(CCC(=O)O)C(=O)O)cc3)ccc2n1 (centres undefined)
- IC50 ([1]; Homo sapiens): 95 µM
- IC50 [2]: 195 µM
- IC50 [3]: 100 µM
- IC50 [4]: 150 µM

Structure (SMILES): CN(Cc1cnc2nc(N)nc(N)c2n1)c1ccc(C(=O)N[C@@H](CCC(=O)O)C(=O)O)cc1 [METHOTREXATE]
- IC50 ([1]; Homo sapiens): 0.009 µM
- IC50 [2]: 0.025 µM
- IC50 [3]: 0.018 µM
- IC50 [4]: 0.015 µM

Structure (SMILES): Cc1c(NCc2ccc(C(=O)NC(CCC(=O)O)C(=O)O)cc2)ccc2nc(N)nc(O)c12 (centres undefined)
- IC50 ([1]; Homo sapiens): 4 µM
- IC50 [2]: 4 µM
- IC50 [3]: 1.1 µM
- IC50 [4]: 10 µM

Structure (SMILES): Nc1nc(N)c2cc(NCc3ccc(C(=O)NC(CCC(=O)O)C(=O)O)cc3)ccc2n1 (centres undefined)
- IC50 ([1]; Homo sapiens): 0.15 µM
- IC50 [2]: 0.2 µM
- IC50 [3]: 0.2 µM
- IC50 [4]: 0.2 µM

Structure (SMILES): Nc1nc(=O)c2cc(NCc3ccc(C(=O)N[C@H](CCC(=O)O)C(=O)O)cc3)ccc2[nH]1
- IC50 ([1]; Homo sapiens): > 300 µM
- IC50 [2]: > 300 µM
- IC50 [3]: > 300 µM
- IC50 [4]: > 300 µM
